# Assay outcomes deposited in PubChem by several laboratories.
# KCNQ1 inh: inhibitors of human KCNQ1 channel, primary screen, cell-based, thallium flux, high-throughput | Potassium voltage-gated channel subfamily KQT member 1 (Homo sapiens), P51787 | CHO-K1 KCNQ1, FluxOR thallium flux fluorescence; hits give high values | B-score at 10 µM | actives 1.3% (n = 310,000);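 active means compounds whose thallium flux B-score, printed positive for inhibition, exceeds three library SD while starting fluorescence stays within three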;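 further: channel opened by potassium depolarization with thallium stimulus after 20 min compound exposure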
# KCC2 mod: KCC2 cotransporter modulators, thallium flux, primary screen, cell-based, HEK293 KCC2, FluoZin-2 fluorescence, MLSMR. Solute carrier family 12 member 5 (Homo sapiens), Q9H2X9. actives 2.2% (n = 190,000). B-score of Tl+ flux slope (higher = more flux/activation; lower = inhibition) at 10 µM. KCC2 cells, thallium flux FluoZin-2 fluorescence. AID 1456, 2008;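 active means thallium flux slope and its plate-corrected score both differing from the plate sample mean at a set confidence after two filtering rounds, in either direction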;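 further: slope of fluorescence scaled to starting intensity during 10 to 20 s after thallium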
# Target sequence (Q9H2X9 whole entry, looked up): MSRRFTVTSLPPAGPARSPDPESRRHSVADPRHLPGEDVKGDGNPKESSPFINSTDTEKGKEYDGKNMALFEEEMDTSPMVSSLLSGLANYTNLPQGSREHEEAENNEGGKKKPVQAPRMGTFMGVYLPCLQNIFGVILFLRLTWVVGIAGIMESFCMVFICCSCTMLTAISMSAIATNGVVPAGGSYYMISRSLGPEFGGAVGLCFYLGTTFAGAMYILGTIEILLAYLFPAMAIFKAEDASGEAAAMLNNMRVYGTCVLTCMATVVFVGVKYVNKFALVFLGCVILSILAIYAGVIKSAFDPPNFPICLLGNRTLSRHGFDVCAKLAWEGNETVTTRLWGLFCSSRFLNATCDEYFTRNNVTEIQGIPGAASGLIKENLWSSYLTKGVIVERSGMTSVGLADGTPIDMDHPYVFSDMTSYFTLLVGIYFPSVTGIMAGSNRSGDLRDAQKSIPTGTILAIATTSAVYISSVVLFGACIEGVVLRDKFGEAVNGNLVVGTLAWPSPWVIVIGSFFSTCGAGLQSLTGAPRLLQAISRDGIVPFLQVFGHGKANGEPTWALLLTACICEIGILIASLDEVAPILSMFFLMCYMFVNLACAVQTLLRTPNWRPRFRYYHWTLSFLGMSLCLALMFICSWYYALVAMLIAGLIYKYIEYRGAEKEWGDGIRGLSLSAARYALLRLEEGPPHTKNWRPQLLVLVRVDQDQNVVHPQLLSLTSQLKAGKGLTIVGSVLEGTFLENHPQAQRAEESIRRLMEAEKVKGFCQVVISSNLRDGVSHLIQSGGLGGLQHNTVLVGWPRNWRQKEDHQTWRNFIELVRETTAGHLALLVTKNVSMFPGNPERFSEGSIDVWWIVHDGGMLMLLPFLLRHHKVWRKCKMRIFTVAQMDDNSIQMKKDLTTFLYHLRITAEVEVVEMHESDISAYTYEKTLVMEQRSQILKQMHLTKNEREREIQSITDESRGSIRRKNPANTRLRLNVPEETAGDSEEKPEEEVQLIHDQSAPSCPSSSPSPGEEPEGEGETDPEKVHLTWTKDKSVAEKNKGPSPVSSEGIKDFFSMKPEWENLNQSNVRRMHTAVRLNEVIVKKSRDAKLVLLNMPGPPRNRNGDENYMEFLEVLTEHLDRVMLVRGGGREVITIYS
# KCNK3 inh: human KCNK3 channel inhibitors, primary screen, CHO cells, FluxOR thallium flux, B-score. Potassium channel subfamily K member 3 (Homo sapiens), O14649. FluxOR fluorescence; hits give low values. B-score at 10 µM. actives 0.84% (n = 340,000). AID 602410, 2012;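 active means B-score under library mean minus 4 SD, starting fluorescence ratio at most library mean plus 5 SD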;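 further: more negative B-score means stronger inhibition of thallium flux through KCNK3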
# KCNQ1 act: potentiators or activators of KCNQ1 channel, primary screen, cell-based, thallium flux, high-throughput. B-score at 10 µM. actives 0.35% (n = 310,000). Potassium voltage-gated channel subfamily KQT member 1 (Homo sapiens), P51787. CHO-K1 KCNQ1, thallium flux FluxOR fluorescence; hits give high values;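 active means fluorescence ratio B-score, a plate-corrected score, at least three library SD, with initial intensity B-score within 5 SD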
#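 assay system = CHO-K1 cells stably expressing KCNQ1 | medium = assay buffer, equal DMSO in all wells | timing = 37 °C overnight plating, 90-min dark dye load, 20-min compound pretreatment | measured by = kinetic FluxOR thallium fluorescence, 10-s 1-Hz baseline, 110-s post-stimulus read | measure = fluorescence change relative to baseline, converted to B score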
# KCNK9 block: KCNK9 potassium channel inhibitors, primary screen, HEK293 cells, thallium flux; B-score at 10 µM; FluxOR thallium flux fluorescence; hits give low values; actives 1.2% (n = 310,000);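 active means ratio B-score over 3 SD below the library mean, with starting fluorescence within 5 SD of its mean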;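 further: negative B-score means less thallium flux so channel inhibition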
# hERG rescue: hERG rescue from dofetilide block, primary screen, cell-based, CHO-hERG, FluxOR thallium flux, dofetilide IC70; AID 1511, 2009; activation (rescue from dofetilide block), less the hit threshold, % at 10 µM; actives 0.51% (n = 310,000); dofetilide IC70 present; Voltage-gated inwardly rectifying potassium channel KCNH2 (Homo sapiens), Q12809;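 active means activation above the mean of controls blocked by dofetilide plus 5 SD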;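 further: thallium influx through hERG after potassium depolarization seen as dye fluorescence rise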
# * hit, by the source's call; i = inactive; . = not tested or not shown. This is a sample that favours compounds with a hit; in the whole collection about 4.1% have one here.
SMILES,KCNQ1 inh,KCC2 mod,KCNK3 inh,KCNQ1 act,KCNK9 block,hERG rescue
COCCn1cnc2c1c(=O)n(CC(=O)NCC(F)(F)F)c(=O)n2Cc1ccccc1,i,.,i,i,i,-3.5
Cc1ccc(-n2c(SCC(=O)N(C)C3CCS(=O)(=O)C3)nc3ccccc3c2=O)c(C)c1 (stereo not given),.,.,-9.18*,.,.,.
O=C1C=C(N2CCN(c3ccccn3)CC2)C(=O)c2c(O)ccc(O)c21,.,.,i,.,.,.
CCCc1cc(=O)[nH]c(SCC(=O)N(Cc2ccccc2)C(C)C)n1,i,.,i,i,-6.99*,-4.6
Cc1ccc(NC(=O)CCNS(=O)(=O)c2ccc(OC(F)(F)F)cc2)c(O)c1,i,.,i,i,i,-7.8
O=S(=O)(c1ccc(SCc2cccc(Cl)c2)nc1)N1CCCC1,.,.,-9.52*,.,.,.
O=C(Cc1ccc(Br)cc1)c1ccc(O)cc1O,i,-4,i,i,-8.24*,-11.1
O=C1CCC(=O)N1OCCOc1ccc(Cl)c2ccccc12,6*,-0.304,i,i,i,-14.4
COc1cc(NC(=O)Cn2cnc3c(SC)nc(N)nc32)cc(OC)c1OC,.,.,i,.,.,.
O=C1c2cccc3cccc(c23)C(=O)C1(O)O,i,.,i,i,i,8.0*
C=CCn1c(SCN2C(=O)c3ccccc3C2=O)nc2ccc(Cl)cc2c1=O,i,41.7*,i,9*,i,2.8
CCCNC(=O)c1ccc(Cl)cc1Cl,i,-0.0641,i,i,i,-1.9
CCOc1cc(Br)cc(/C=C2\SC(=Nc3ccccc3)NC2=O)c1O,6*,.,i,i,i,1.5
CC1CCN(C(=O)Nc2ccc3nsnc3c2)CC1,i,0.791,i,i,i,-2.2
COc1ccc([N+](=O)[O-])cc1NC(=O)CSCc1ccc(Br)cc1,i,-0.547,i,i,i,-4.0
NNC(=O)CSc1cccc2cccnc12,i,0,i,i,i,-6.0
CCN1CCc2c(sc(NC(=O)c3ccc4ccccc4c3)c2C(N)=O)C1,i,.,i,i,-6.85*,-28.9
O=C(NCC1CCCN1S(=O)(=O)c1ccccc1)C(=O)NC1CC1 (stereo not given),i,.,i,i,i,-13.9
CCOC(=O)c1ccc(N(CC2CO2)S(=O)(=O)c2ccc(C)cc2)cc1 (stereo not given),.,.,i,.,.,.
O=C(Nc1ccc(NC(=O)C2CC2)nc1)c1cccnc1,i,0.481,i,i,i,4.9*
COc1ccc(OC)c(Nc2nc(-c3sc(NC(=O)c4ccccc4)nc3C)cs2)c1,i,-1.11,.,i,-8.16*,-21.0
Cc1nn(C)cc1C1Nc2ccccc2C(=O)N1O (stereo not given),i,-0.093,i,i,i,-10.5
CCOc1ncccc1C(=O)NNC(=O)c1ccc(NS(=O)(=O)c2cccs2)cc1,i,.,i,i,i,-13.3
Cc1cc(C)c2c(c1)/C(=N\N=c1\sc3ccccc3n1C)C(=O)N2,i,-2.05,i,i,i,-13.7
COc1ccc(NC(=O)c2ccc(C)cc2)cc1,i,.,i,i,i,-5.7
SMILES,KCNQ1 inh,KCC2 mod,KCNK3 inh,KCNQ1 act,KCNK9 block,hERG rescue
CCN(CC(=O)Nc1ccc(NC(C)=O)cc1)C(=O)c1cc([N+](=O)[O-])ccc1Sc1ccc(Cl)cc1,.,.,i,.,.,.
O=C(O)Cc1ccc(NC(=O)C2CC=CCC2C(=O)O)cc1 (stereo not given),i,0.356,.,i,i,8.7*
CN(C)C(CNC(=O)CCc1c[nH]c2ccccc12)c1ccccc1 (stereo not given),i,.,i,i,i,-6.3
N#C/C(=N\Nc1ccc(Cl)cc1)C(=O)c1ccccc1,i,-3.46*,i,i,i,-8.1
CCC(=O)c1ccc(OCC(O)CN(CCc2ccccc2)Cc2ccccc2)cc1 (stereo not given),7*,.,i,i,i,-20.7
CCCn1nc(C(=O)Nc2ccc3nc(N4CCOCC4)sc3c2)ccc1=O,.,.,i,.,.,.
CNC(=O)c1sc(N2N=C3/C(=C/c4ccccc4)CCCC3C2c2ccccc2)nc1C (stereo not given),i,.,i,i,-8.67*,-8.8
COc1ccc(NC(=O)c2cccc(NC(=O)c3ccccc3)c2)c(OC)c1,i,.,i,i,i,0.0
C=CCn1c(COc2ccc(Cl)cc2)nnc1SCc1ccc(C#N)cc1,i,-1.39,i,i,i,4.8*
Cc1ccc(-c2noc(N=O)c2NO)cc1,i,1.46,i,i,-7.05*,-16.9
O=[N+]([O-])c1cccc(-c2n[nH]c(=S)n2Cc2ccccc2)c1,i,-0.531,i,i,i,-3.2
CN(Cc1ccc(N(C)C)cc1)C(=O)c1cc2ccccc2o1,i,.,i,i,i,-6.3
COc1ccc(N2CCN(C(c3ccccc3OC)c3nnnn3C3CCCC3)CC2)cc1 (stereo not given),i,-1.91,i,i,i,-10.7
Cc1c(NC(=S)NC(=O)c2ccc(Br)o2)c(=O)n(-c2ccccc2)n1C,i,0.957,i,i,i,-7.5
CCCCCCCC(=O)OC(CN1CCCCC1)CN1CCCC1=O (stereo not given),i,.,i,i,i,-1.5
CC(=O)Nc1sc(NC(=O)c2ccccc2)nc1-c1cccs1,i,-0.668,i,i,i,5.5*
Cc1cccc(NCc2ccccc2OCc2ccccc2F)c1,9*,-0.297,i,i,-7.46*,-12.9
COCCNC(=S)N/N=C/c1ccc(OCc2ccc(C(=O)OC)cc2)c(OC)c1,i,0.391,.,i,i,-11.4
CCC(C)[C@H]1CNCCN1CCC12CC3CC(CC(C3)C1)C2 (stereo not given in full),.,.,i,.,.,.
C=CCSC1=C(C#N)C(c2ccccc2Cl)C(C(=O)c2cccs2)C(O)(C(F)(F)F)N1 (stereo not given),10*,0,i,i,i,-11.8
COc1cccc(-c2cc(C(=O)Nc3cccnc3)c3ccccc3n2)c1,i,.,i,i,i,-17.6
C=CCc1cccc(Cl)c1OCCON1C(=O)CCC1=O,i,0.0345,i,i,i,-12.8
